The term Kd denotes the constant that tells how readily two partners part at equilibrium.

The values that follow come from the RNAGym collection of RNA variant scans (doi:10.1038/nmeth.2970).

B1: NELF-E aptamer (parent)
chain: CCCAACGACUGCCGAGCGAGAUUACGCUUGAGCGCCCCACUGAGGAUGCCCACGGGCGAUUGGGGCACGG

Variants of B1 are the subject of this data set. Briefly: HiTS-RAP. As to conditions: with NELF-E (Drosophila). In outline: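 Aptamer DNA templates bearing a T7 promoter and a ter site were sequenced on an Illumina GAIIx flowcell. T7 RNA polymerase then transcribed them in situ, and GST-Tus halted transcription over 30 minutes at 37°C. After a 30-minute room-temperature equilibration with NELF-E-mOrange at 0.064 to 1000 nM in HEPES binding buffer, clusters were imaged, using only the first binding curve. Intensities normalised to sequencing intensity were averaged per sequence and fitted with weighted Hill fits to give Kd, retaining only fits whose variance stayed under 1,000,000.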
As for CCCGACGACUGCCGAGCGAGAUUACGCUUGAGCGCCCCACUGAGGAUGCCCACGGGCUAUUGGGGCACGG [A4G G58U], the Kd is 13.2 nM.
On to CCCGACGACUGCCGAGCGAGAUUACGCUUGAGCGCCCCACUGAGGAUGCCCACGGGCGAUGGGGGCACGG [A4G U61G], for which the Kd worked out at 9.81 nM.
Regarding CCCGACGACUGCCGAGCGAGAUUACGCUUGAGCGCCCCACUGAGGAUGCCCACGGGCGAUCGGGGCACGG [A4G U61C], the Kd worked out at 66.2 nM.
In the case of CCCGACGACUGCCGAGCGAGAUUACGCUUGAGCGCCCCACUGAGGAUGCCCACGGGCGAUAGGGGCACGG [A4G U61A], the Kd was 37.8 nM.
For CCCGACGACUGCCGAGCGAGAUUACGCUUGAACGCCCCACUGAGGAUGCCCACGGGCGAUUGGGGCACGG [A4G G32A], the Kd is 5.33 nM.
Then CCCGACGACUGCCGAGCGAGAUUACGCUUGAUCGCCCCACUGAGGAUGCCCACGGGCGAUUGGGGCACGG [A4G G32U], with 5.95 nM; and CCCGACGACUGCCGAGCGAGAUUACGCUUGAGCGCCCCACUGAGGAUGCCCACGGGCGAUUGUGGCACGG [A4G G63U], with 11.1 nM; and CCCGACGACUGCCGAGCGAGAUUACGCUUGAGCGCCCCACUGAGGAUGCCCACGGGCGAUUGAGGCACGG [A4G G63A], with 15.1 nM.
Then CCCGACGACUGCCGAGCGAGAUUACGCUUGAGCGCCCCACUGAGGAUGCCCACGGGCGAUUGCGGCACGG [A4G G63C], with 28.6 nM; and CCCGACGACUGCCGAGCGAGAUUACGCUUGAGCGCCCCACUGAGGAUUCCCACGGGCGAUUGGGGCACGG [A4G G48U], with 8.36 nM; and CCCGACGACUGCCGAGCGAGAUUACGCUUGAGCGCCCCACUGAGGAUACCCACGGGCGAUUGGGGCACGG [A4G G48A], with 11 nM.
The value for CCCGACGACUGCCGAGCGAUAUUACGCUUGAGCGCCCCACUGAGGAUGCCCACGGGCGAUUGGGGCACGG [A4G G20U] was 7.1 nM; that for CCCGACGACUGCCGAGCGAAAUUACGCUUGAGCGCCCCACUGAGGAUGCCCACGGGCGAUUGGGGCACGG [A4G G20A] was 5.15 nM; that for CCCGACGACUGCCGAGCGAGAUUACGCUUGAGCGCCCCACUGAGGAUGCCCACAGGCGAUUGGGGCACGG [A4G G54A] was 14.1 nM.
Turning to CCCGACGACUGCCGAGCGAGAUUACGCUUGAGCGCCCCACUGAGGAUGCCCACUGGCGAUUGGGGCACGG [A4G G54U], the Kd worked out at 6.61 nM.
For the variant CCCUACGUCUGCCGAGCGAGAUUACGCUUGAGCGCCCCACUGAGGAUGCCCACGGGCGAUUGGGGCACGG [A4U A8U], the Kd stood at 6.22 nM.
Then CCCUACGGCUGCCGAGCGAGAUUACGCUUGAGCGCCCCACUGAGGAUGCCCACGGGCGAUUGGGGCACGG [A4U A8G], with 6.19 nM; and CCCGACGACUGCCGAGCGAGAUUACGCUUGAGCGCCCCACUGAGGAUGCCCACGGGCGAUUUGGGCACGG [A4G G62U], with 8.86 nM; and CCCGACGACUGCCGAGCGAGAUUACGCUUGAGCGCCCCACUGAGGAUGCCCACGGGCGAUUAGGGCACGG [A4G G62A], with 20.8 nM.
The value for CCCGACGACUGCCGAGCGAGAUUACGCUUGAGCGCCCCACUGAUGAUGCCCACGGGCGAUUGGGGCACGG [A4G G44U] was 7.66 nM; that for CCCGACGACUGCCGAGCGAGAUUACGCUUGAGCGCCCCACUGAAGAUGCCCACGGGCGAUUGGGGCACGG [A4G G44A] was 54.3 nM.
Take CCCGACGACUGCCGAGCGAGAUUACGCUUGAGCGCCCCACUGAGAAUGCCCACGGGCGAUUGGGGCACGG [A4G G45A]: the Kd was 85.6 nM.
Turning to CCCGACGACUGCCGAGCGAGAUUACGCUUGAGCGCCCCACUGAGUAUGCCCACGGGCGAUUGGGGCACGG [A4G G45U], the dissociation constant Kd stood at 8.32 nM.
For the variant CCCUACGACUGCCGUGCGAGAUUACGCUUGAGCGCCCCACUGAGGAUGCCCACGGGCGAUUGGGGCACGG [A4U A15U], the Kd was 6.22 nM.
As for CCCUACGACUGCCGGGCGAGAUUACGCUUGAGCGCCCCACUGAGGAUGCCCACGGGCGAUUGGGGCACGG [A4U A15G], the Kd came out at 5.02 nM.
Then CCCGACGACUGCCGAGCGAGAUUACGCUUGAGCGCCCCACUGAGGAUGCCCACGGGCGAUUGGUGCACGG [A4G G64U], with 7.6 nM; and CCCGACGACUGCCGAGCGAGAUUACGCUUGAGCGCCCCACUGAGGAUGCCCACGGGCGAUUGGAGCACGG [A4G G64A], with 8.61 nM; and CCCGACGACUGCCGAGCGAGAUUACGCUUGAGCGCCCCACUGAGGAUGCCCACGGGCGAUUGGCGCACGG [A4G G64C], with 7.19 nM.
With CCCUACGACUGCCGAGCGAGGUUACGCUUGAGCGCCCCACUGAGGAUGCCCACGGGCGAUUGGGGCACGG [A4U A21G], the Kd was determined as 5.7 nM.
Then CCCGACGACUGCCGAGCGAGAUUACGCGUGAGCGCCCCACUGAGGAUGCCCACGGGCGAUUGGGGCACGG [A4G U28G], with 6.58 nM; and CCCGACGACUGCCGAGCGAGAUUACGCCUGAGCGCCCCACUGAGGAUGCCCACGGGCGAUUGGGGCACGG [A4G U28C], with 9.05 nM.
As for CCCGACGACUGCCGAGCGAGAUUACGCAUGAGCGCCCCACUGAGGAUGCCCACGGGCGAUUGGGGCACGG [A4G U28A], the Kd was determined as 4.59 nM.
The value for CCCGACGACUGCCGAGCAAGAUUACGCUUGAGCGCCCCACUGAGGAUGCCCACGGGCGAUUGGGGCACGG [A4G G18A] was 5.38 nM.
CCCGACGACUGCCGAGCUAGAUUACGCUUGAGCGCCCCACUGAGGAUGCCCACGGGCGAUUGGGGCACGG [A4G G18U]: the Kd came to 5.96 nM.
As to CCCGACGACUGCCGAGCGAGAUUACGCUUUAGCGCCCCACUGAGGAUGCCCACGGGCGAUUGGGGCACGG [A4G G30U], the dissociation constant Kd was 5.76 nM.
For the variant CCCGACGACUGCCGAGCGAGAUUACGCUUAAGCGCCCCACUGAGGAUGCCCACGGGCGAUUGGGGCACGG [A4G G30A], the Kd came to 4.89 nM.
Regarding CCCGACGACUGCCGAGCGAGAUUACGCUUGAGCGCCCCACUGAGGAAGCCCACGGGCGAUUGGGGCACGG [A4G U47A], the Kd was 12.3 nM.
Then CCCGACGACUGCCGAGCGAGAUUACGCUUGAGCGCCCCACUGAGGAGGCCCACGGGCGAUUGGGGCACGG [A4G U47G], with 7.07 nM.
